Experiment [1] addresses T1, Glucose-dependent insulinotropic receptor (Homo sapiens) (UniProt Q8TDV5).
T1 sequence (whole entry): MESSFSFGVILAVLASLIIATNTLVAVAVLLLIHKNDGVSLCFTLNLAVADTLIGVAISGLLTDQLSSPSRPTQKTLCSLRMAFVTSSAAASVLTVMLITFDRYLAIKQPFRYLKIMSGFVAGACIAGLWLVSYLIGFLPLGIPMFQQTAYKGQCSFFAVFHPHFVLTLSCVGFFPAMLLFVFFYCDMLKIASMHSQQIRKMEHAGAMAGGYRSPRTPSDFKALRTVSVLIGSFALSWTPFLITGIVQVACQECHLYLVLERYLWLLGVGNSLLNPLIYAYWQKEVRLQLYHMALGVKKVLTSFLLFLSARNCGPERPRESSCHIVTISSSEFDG
The experiment in a line: Agonist activity at human GPR119 expressed in CHOK1 cells assessed as cAMP accumulation after 1 hr by ultra LANCE assay relative to GSK1292263. The format is functional, cell-based. In outline: (§1)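 hGPR119-transfected cells were centrifuged and resuspended in cAMP assay buffer (HBSS, 0.1% BSA, 0.5 mM IBMX). They were treated with compounds over a concentration range for 1 h. Eu-cAMP tracer and ULight anti-cAMP lysis solutions were then added, with 1 h at room temperature. LANCE Ultra TR-FRET read, triplicates per concentration. EC50 is the concentration giving 50% cAMP stimulation; %max is relative to GSK-1292263 maximal effect.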
In general terms: cAMP levels reflect the balance of adenylyl cyclase and phosphodiesterase activity.

Experiment [2] concerns the target T2, Glucose-dependent insulinotropic receptor (Homo sapiens, UniProt Q8TDV5).
T2 sequence (Q8TDV5 whole entry): T1 sequence (whole entry)
The experiment in a line: Agonist activity at human GPR119 expressed in CHOK1 cells assessed as cAMP accumulation after 1 hr by ultra LANCE assay. The format is functional, cell-based. In outline:
as §1

The test system of experiment [3] is Mus musculus. The experiment in a line: Antidiabetic activity in C57BL/6N mouse assessed as reduction in blood glucose AUC (0 to 120 mins) at 300 mg/kg administered as single dose after 16 hrs of starvation followed by glucose challenge at 4 hrs post dose by OGTT relative to control. The experiment is classed as functional. Details: scale not given: the % may be the effect or the level left. The gist of the method:
(§2)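 C57BL/6N mice were fasted 16 h and given a single dose: vehicle (0.5% sodium carboxymethylcellulose, 10 mL/kg), test compounds at 5 or 15 mg/kg, or metformin at 300 mg/kg. A glucose challenge (3 g/kg, oral) followed 4 h later. Blood glucose was read at 0, 15, 30, 60, 90 and 120 min for AUC0–2h. n = 8; mean ± SE versus vehicle.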

Experiment [4] has as its system Mus musculus. The experiment in a line: Antidiabetic activity in C57BL/6N mouse assessed as reduction in blood glucose AUC (0 to 120 mins) at 15 mg/kg administered as single dose after 16 hrs of starvation followed by glucose challenge at 4 hrs post dose by OGTT relative to control. The experiment is classed as functional. Details: scale not given: the % may be the effect or the level left. The gist of the method: as §2

The subject of experiment [5] is Mus musculus. The experiment in a line: Antidiabetic activity in C57BL/6N mouse assessed as reduction in blood glucose AUC (0 to 120 mins) administered as single dose after 16 hrs of starvation followed by glucose challenge at 4 hrs post dose by OGTT. The format is functional, organism-based. In outline:
as §2

In experiment [6] the test system is Mus musculus. The experiment in a line: Antidiabetic activity in C57BL/6N mouse assessed as reduction in blood glucose AUC (0 to 120 mins) at 5 mg/kg administered as single dose after 16 hrs of starvation followed by glucose challenge at 4 hrs post dose by OGTT relative to control. The experiment is classed as functional. The arrangement: scale not given: the % may be the effect or the level left. In outline:
as §2

%max, EC50 and Activity data for 15 molecules are collected here from ChEMBL document CHEMBL4229527, “Design and synthesis of novel pyrimido[5,4-d]pyrimidine derivatives as GPR119 agonist for treatment of type 2 diabetes” (Bioorg Med Chem, 2018).

What is called EC50 is the concentration needed to bring the measured effect to its halfway point.

For `CC(C)(C)OC(=O)N1C[C@@H]2CC[C@H]1C[C@@H]2Nc1ncnc2c(Nc3ccc(S(C)(=O)=O)cc3)ncnc12` (relative stereo), the %max in experiment [1] came to 71.8%. Also, in experiment [2], the EC50 came out at 179 nM.

On to `CC(C)(C)OC(=O)N1CCC(Nc2ncnc3c(Nc4ccc(S(C)(=O)=O)cc4)ncnc23)CC1`, for which the %max in experiment [1] is 61.3%. The EC50 in experiment [2] worked out at 345 nM.

With `CC(C)(C)OC(=O)N1CCC(Nc2ncnc3c(Nc4ccc(C#N)cc4F)ncnc23)CC1`, the %max in experiment [1] was 67.2%. In addition, the EC50 in experiment [2] came to 147 nM.

As to `CC(C)(C)OC(=O)N1C[C@@H]2CC[C@H]1C[C@H]2Nc1ncnc2c(Nc3ccc(C#N)cc3F)ncnc12` (relative stereo), the %max in experiment [1] worked out at 31.7%. Further, the EC50 in experiment [2] was greater than 10000 nM.

With `CC(C)(C)OC(=O)N1[C@@H]2CC[C@H]1C[C@@H](Nc1ncnc3c(Nc4ccc(S(C)(=O)=O)cc4)ncnc13)C2`, the %max in experiment [1] amounted to 72.9%. Besides, the half-maximal effective concentration (EC50) in experiment [2] is 44 nM.

Turning to `CC(C)(C)OC(=O)N1[C@@H]2CC[C@H]1C[C@@H](Oc1ncnc3c(Nc4ccc(C#N)cc4F)ncnc13)C2`, the %max in experiment [1] was 78.9%. In addition, the EC50 in experiment [2] came out at 36 nM.

For `CC(C)(C)OC(=O)N1[C@@H]2CC[C@H]1C[C@H](Nc1ncnc3c(Nc4ccc(S(C)(=O)=O)cc4F)ncnc13)C2`, the %max in experiment [1] worked out at 65.3%. Also, the EC50 in experiment [2] was determined as 452 nM.

In the case of `CC(C)(C)OC(=O)N1[C@@H]2CC[C@H]1C[C@H](Oc1ncnc3c(Nc4ccc(C#N)cc4F)ncnc13)C2`, the %max in experiment [1] is 36.4%. For the same molecule, in experiment [2], the EC50 is greater than 10000 nM.

`CC(C)(C)OC(=O)N1CCC(Oc2ncnc3c(Nc4ccc(C#N)cc4F)ncnc23)CC1`: the %max in experiment [1] came out at 53.4%. Further, the EC50 in experiment [2] came out at 1000 nM.

With `CC(C)(C)OC(=O)N1[C@@H]2CC[C@H]1C[C@H](Nc1ncnc3c(Nc4ccc(C#N)cc4F)ncnc13)C2`, the %max in experiment [1] is 58.1%. Also, in experiment [2], the EC50 is 1700 nM.

Turning to `CN(C)C(=N)NC(=N)N` [METFORMIN], the Activity in experiment [3] was determined as 18.2%.

Take `CC(C)(C)OC(=O)N1[C@@H]2CC[C@H]1C[C@@H](Nc1ncnc3c(Nc4ccc(S(C)(=O)=O)cc4F)ncnc13)C2`: the %max in experiment [1] was 87.5%. Moreover, in experiment [2], the EC50 was determined as 2.2 nM. For the same molecule, the Activity was 13.5% in experiment [4], “Dose-dependent effect” in experiment [5] and 6.4% in experiment [6].

For the molecule `CC(C)(C)OC(=O)N1[C@@H]2CC[C@H]1C[C@H](Nc1ncnc3c(Nc4ccc(S(C)(=O)=O)cc4)ncnc13)C2`, the %max in experiment [1] was determined as 47.5%. Further, the EC50 in experiment [2] was 1400 nM.

For `CC(C)(C)OC(=O)N1[C@@H]2CC[C@H]1C[C@@H](Nc1ncnc3c(Nc4ccc(C#N)cc4F)ncnc13)C2`, the %max in experiment [1] is 83.8%. Further, the EC50 in experiment [2] worked out at 8.1 nM. Moreover, the results for the Activity in experiment [4], in experiment [5] and in experiment [6] were 8.9%, “Dose-dependent effect” and 3.5%, respectively.

For `CC(C)(C)OC(=O)N1C[C@@H]2CC[C@H]1C[C@@H]2Nc1ncnc2c(Nc3ccc(C#N)cc3F)ncnc12` (relative stereo), the %max in experiment [1] was determined as 73.3%. For the same molecule, in experiment [2], the EC50 turned out to be 49 nM.
